# Screening data deposited in PubChem BioAssay by Johns Hopkins Ion Channel Center.
# MrgX1 antag: antagonists of human MrgX1 receptor, primary screen, HEK293 cells, Fluo-4 calcium flux | Mas-related G-protein coupled receptor member X1 (Homo sapiens), Q96LB2 | BAM8-22 antagonism; active compounds read low | B-score at 10 µM | actives 1.3% (n = 310,000) | AID 588676, 2011;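 active = calcium-response B-score plate-corrected more than 3 library SD below zero, starting fluorescence within 5 deviations, no agonist response on first addition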;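 also: peak minus trough fluorescence over baseline after final BAM8-22 challenge near maximal dose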
# Target sequence (Q96LB2 whole entry, looked up): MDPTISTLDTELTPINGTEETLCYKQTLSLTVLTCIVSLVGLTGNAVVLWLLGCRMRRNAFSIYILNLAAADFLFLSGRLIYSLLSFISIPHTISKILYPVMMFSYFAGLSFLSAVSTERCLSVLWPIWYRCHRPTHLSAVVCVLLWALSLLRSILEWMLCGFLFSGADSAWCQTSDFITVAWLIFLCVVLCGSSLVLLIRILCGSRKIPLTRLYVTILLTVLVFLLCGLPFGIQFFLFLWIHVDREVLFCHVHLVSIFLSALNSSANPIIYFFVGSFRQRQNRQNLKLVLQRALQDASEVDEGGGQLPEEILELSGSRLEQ
# RGS4 inh: RGS4 inhibitors, primary screen, cell-based, HEK293 M3R inducible RGS4, calcium flux; Regulator of G-protein signaling 4 (Homo sapiens), P49798; Fluo-4 calcium flux; active compounds read high; triggered by carbachol at its EC20; B-score at 10 µM; actives 0.45% (n = 310,000); AID 463165, 2010;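 active = B-score, a plate-corrected calcium signal, over three deviations above library mean, with baseline fluorescence within five deviations of library mean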;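 also: RGS4 expression induced by doxycycline in cells with stable M3 receptor; B-score is computed from the integrated fluorescence ratio over baseline after carbachol; higher B-score means a larger calcium signal and so more RGS4 inhibition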
# RGS4 pot: RGS4 potentiators or activators, primary screen, cell-based, HEK293 M3R inducible RGS4, calcium flux. actives 0.92% (n = 310,000). B-score at 10 µM. carbachol calcium flux Fluo4; active compounds read low;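 active = B-score of the integrated calcium signal more than 4 SD below the library mean, with starting fluorescence not abnormally high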;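 also: negative B-score means reduced calcium response which marks RGS4 activation or potentiation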
#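 System – HEK293 FlpIn-TREx cells, stable M3R, doxycycline-inducible RGS4 · Reagent – ECmax carbachol challenge · Times – compound preincubation 20 min at room temperature before agonist · Technique – Fluo4 fluorescence kinetic imaging of calcium · Measure – B score of integrated Fluo4 ratio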
# MrgX1 agonist: agonists of human MrgX1 receptor, primary screen, HEK293 cells, Fluo-4 calcium flux; Mas-related G-protein coupled receptor member X1 (Homo sapiens), Q96LB2; Fluo-4 calcium fluorescence, agonist mode; active compounds read high; B-score at 10 µM; actives 0.44% (n = 310,000); AID 588627, 2011;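 active = calcium response B-score plate-corrected fluorescence ratio at least 3 library SD, with starting fluorescence B-score inside 5 SD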
#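 Material – MrgX1-expressing HEK293 cells · Input – 15,000 cells seeded per well · Dosing – compound as first of three additions · Times – overnight seeding, then 1 h dark dye loading · Measured by – kinetic Fluo-4 NW fluorescence of intracellular calcium · Read-out – B-scored fluorescence response ratio · Benchmarks – positive and negative control wells on each plate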
# MrgX1 allo act: positive allosteric modulators of MrgX1, primary screen, HEK293 cells, Fluo-4 calcium flux; Mas-related G-protein coupled receptor member X1 (Homo sapiens), Q96LB2; FDSS; active compounds read high; B-score at 10 µM; actives 0.63% (n = 310,000);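 active = plate-corrected calcium response at least 3 library SD above typical, normal starting fluorescence, not activating the receptor alone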;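 also: compound read alongside a low EC10 to EC30 dose of BAM8-22 agonist; peak minus trough fluorescence over baseline measured at the second addition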
# Numbers without * were called inactive; i = inactive; nt = no result given. Compounds with a hit are over-represented: about 3.5% of the library has one in this group of screens.
SMILES,MrgX1 antag,RGS4 inh,RGS4 pot,MrgX1 agonist,MrgX1 allo act
Cc1cc(C)cc(N(C(C)C(=O)N2CCCC2)S(C)(=O)=O)c1 (configuration not stated),i,i,i,i,i
COC(=O)c1cccc(Cn2nc(C)c([N+](=O)[O-])c2C)c1,-6.6*,i,i,i,i
CCc1ccccc1NC(=O)CSc1nnc(Cn2nnc3ccccc32)n1C,i,i,-7.5*,i,i
CCC(C)NC(=O)C1(O)c2ccccc2NC(=O)N1c1ccc(C)c(C)c1 (configuration not stated),i,i,i,i,i
CN1[C@@H]2CC[C@H]1CC(OC(=O)C(O)c1ccccc1)C2 (some centres not stated),i,nt,nt,i,i
Oc1ccc(C2C(c3ccccc3)=NN=C(c3ccc(Cl)cc3)N2O)c(O)c1 (configuration not stated),i,i,i,i,i
COc1ccc(CC(=O)NC2CC2)cc1OC,i,i,i,i,i
CCOc1ccc(OCC(=O)OCC(=O)N(CC(C)C)c2c(N)n(Cc3ccccc3)c(=O)[nH]c2=O)cc1,i,i,i,i,i
COc1ccc(-n2c3c(cc(C#N)c2=O)C(=O)CCC3)cc1,i,i,i,i,11*
O=C(NN1C(=O)/C(=C\c2cccnc2)SC1=S)C(c1ccccc1)c1ccccc1,i,i,-7.3*,i,i
OC(COc1ccccc1Cl)CN1CCN(CC(O)COc2ccccc2Cl)CC1 (configuration not stated),i,i,-7.7*,i,i
N=C1C(c2nc3ccccc3s2)=C(O)CN1Cc1ccco1,i,i,i,i,i
O=S(=O)(NCCC1=CCCCC1)c1ccc(Br)cc1,i,i,i,i,i
CCOc1ccccc1NCc1nnc(-c2ccccc2)o1,i,i,-7.5*,i,i
O=C(Nc1ccc(C(=O)O)cc1)/C(=C\c1ccc([N+](=O)[O-])cc1)NC(=O)c1ccc(Br)cc1,i,i,i,i,i
CCOC(=O)N1CCN(C(=O)CSCC(=O)Nc2nc(-c3ccc(-c4ccccc4)cc3)cs2)CC1,-6.4*,i,i,i,i
CN(C)c1ccc(C=NCC2COc3ccccc3O2)cc1 (configuration not stated),i,i,i,i,i
CCOC(=O)NN1C(=O)c2ccccc2NC1c1ccc(OC)cc1 (configuration not stated),i,i,i,i,i
O=C(CSc1nnnn1C1CCCC1)Nc1ccccc1F,i,i,i,i,i
COc1ccc(-c2sc3ccc(N4CCOCC4)cc3c2-c2ccc(OC)c(F)c2)cc1,i,i,i,i,i
Cc1ccc([N+](=O)[O-])cc1N(CC(=O)NC1CCCC1)S(C)(=O)=O,i,i,i,i,11*
CCn1c2ccccc2c2cc(CN3CCN(S(=O)(=O)CC)CC3)ccc21,i,i,i,i,i
CCC(C)c1ccc(C(CC)NC(=O)C2CCCO2)cc1 (configuration not stated),i,i,i,i,i
COc1ccc(CNn2c(-c3ccccc3F)nc3ccccc3c2=O)cc1OC,i,i,i,i,i
O=C(/C=C/c1ccc([N+](=O)[O-])s1)N1CCCC1,-4.6*,i,i,i,i
C/C(=N\NC(=O)c1ccn(C)n1)c1cccc(NC(=O)c2ccc(C)s2)c1,i,i,i,i,i
Cc1ccc(NC2=NCC(=O)N2CCc2ccccc2)cc1C,i,i,i,i,i
O=C(O)c1ccc(N=Nc2c(O)[nH]c3cc(Cl)ccc23)cc1,-6*,i,i,i,i
